Screening data (PubChem BioAssay)
hERG rescue – compounds protecting human hERG from proarrhythmic drug block; Q12809; CHO-hERG, FluxOR thallium flux, dofetilide IC70 present; activation (rescue from dofetilide block), less the hit threshold, % at 10 µM; 310,000 compounds, 0.51% hits;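 active means activation above the mean of controls blocked by dofetilide plus 5 SD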;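 further: thallium influx through hERG after potassium depolarization seen as dye fluorescence rise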
Target sequence (Q12809 whole entry, looked up): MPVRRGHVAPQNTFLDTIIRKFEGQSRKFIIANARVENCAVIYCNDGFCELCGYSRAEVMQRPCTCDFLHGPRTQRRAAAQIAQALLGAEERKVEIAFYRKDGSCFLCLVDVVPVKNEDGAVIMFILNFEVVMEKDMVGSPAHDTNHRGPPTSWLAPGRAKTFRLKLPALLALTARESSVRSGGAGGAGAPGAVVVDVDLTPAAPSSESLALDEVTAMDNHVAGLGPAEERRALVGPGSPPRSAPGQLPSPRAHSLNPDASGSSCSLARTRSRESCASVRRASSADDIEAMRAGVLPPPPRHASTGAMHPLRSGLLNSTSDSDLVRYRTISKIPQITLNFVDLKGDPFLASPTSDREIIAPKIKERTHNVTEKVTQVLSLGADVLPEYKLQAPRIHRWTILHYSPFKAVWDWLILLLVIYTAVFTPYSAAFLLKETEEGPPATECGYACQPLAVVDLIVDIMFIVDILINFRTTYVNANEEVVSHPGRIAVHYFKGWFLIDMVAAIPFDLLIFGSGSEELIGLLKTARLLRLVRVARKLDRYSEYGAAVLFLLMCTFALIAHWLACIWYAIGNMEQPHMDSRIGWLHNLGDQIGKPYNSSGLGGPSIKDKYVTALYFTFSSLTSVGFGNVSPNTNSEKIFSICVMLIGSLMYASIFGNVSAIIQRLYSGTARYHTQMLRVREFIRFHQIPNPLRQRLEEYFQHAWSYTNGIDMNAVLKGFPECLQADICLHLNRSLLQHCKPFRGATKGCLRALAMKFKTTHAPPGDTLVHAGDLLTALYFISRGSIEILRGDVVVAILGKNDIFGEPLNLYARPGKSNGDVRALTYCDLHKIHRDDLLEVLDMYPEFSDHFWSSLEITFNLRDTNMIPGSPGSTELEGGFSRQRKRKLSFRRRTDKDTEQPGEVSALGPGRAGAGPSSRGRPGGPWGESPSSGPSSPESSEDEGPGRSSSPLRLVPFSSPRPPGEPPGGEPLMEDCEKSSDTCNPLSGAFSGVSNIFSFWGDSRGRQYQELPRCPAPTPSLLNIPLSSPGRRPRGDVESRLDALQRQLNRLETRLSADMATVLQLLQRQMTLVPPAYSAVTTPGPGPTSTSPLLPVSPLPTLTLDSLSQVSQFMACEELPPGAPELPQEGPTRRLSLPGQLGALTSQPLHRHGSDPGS
KCNQ1 block – inhibitors of human KCNQ1 potassium channel; P51787; CHO-K1 KCNQ1, FluxOR thallium flux fluorescence; hits give high values; B-score at 10 µM; 310,000 compounds, 1.3% hits;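 active means compounds whose thallium flux B-score, printed positive for inhibition, exceeds three library SD while starting fluorescence stays within three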;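 further: channel opened by potassium depolarization with thallium stimulus after 20 min compound exposure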
KCNQ1 pot – potentiates or activates the human KCNQ1 potassium channel. B-score at 10 µM. P51787. 310,000 compounds, 0.35% hits. CHO-K1 KCNQ1, thallium flux FluxOR fluorescence; hits give high values;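 active means fluorescence ratio B-score, a plate-corrected score, at least three library SD, with initial intensity B-score within 5 SD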
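Assay system: CHO-K1 cells stably expressing KCNQ1. Medium: assay buffer for compound exposure, DMSO matched across wells. Timing: 37 °C overnight plating, 90-min dark dye load, 20-min compound pretreatment. Signal: kinetic FluxOR fluorescence, 10 s baseline plus 110 s post-stimulus.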
KCNK9 block – human KCNK9 channel inhibition | Q9NPC2 | HEK293 KCNK9, FluxOR thallium flux fluorescence; hits give low values | B-score at 10 µM | 310,000 compounds, 1.2% hits | AID 488922;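 active means ratio B-score over 3 SD below the library mean, with starting fluorescence within 5 SD of its mean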;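 further: negative B-score means less thallium flux so channel inhibition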
KCNK3 block – human KCNK3 channel inhibition, primary screen. O14649. B-score at 10 µM. 340,000 compounds, 0.84% hits. CHO-KCNK3 thallium flux, FluxOR fluorescence; hits give low values;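 active means B-score under library mean minus 4 SD, starting fluorescence ratio at most library mean plus 5 SD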;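 further: more negative B-score means stronger inhibition of thallium flux through KCNK3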
KCNK9 inh conf – confirmation of human KCNK9 potassium channel inhibitors; shares compounds with KCNK9 block; AID 492992; HEK293 KCNK9 cells, FluxOR thallium flux fluorescence; 4,900 compounds, 43% hits; inhibition, % at 10 µM;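 active means thallium signal inhibited by more than 5 SD of the compound-free buffer control wells, on both duplicate plates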
Kir2-1 spec – tests whether KCNK9 modulators also affect mouse Kir2.1; shares compounds with KCNK9 block; Kir2.1 cells, FluxOR thallium flux fluorescence; inhibition, % at 10 µM; 4,900 compounds, 4% hits;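 active means thallium signal drop more than 5 SD beyond the mean of the no-compound control wells, seen in both duplicate plates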;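 further: signal is fluorescence rise after thallium addition divided by baseline fluorescence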
KCNK9 uninduced – second counter-screen for KCNK9 modulators: effect in non-induced cells; inhibition, % at 10 µM; non-induced KCNK9-HEK293, FluxOR thallium flux; shares compounds with KCNK9 block; 4,900 compounds, 40% hits;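 active means thallium signal drop beyond 5 SD of the untreated control mean, on both duplicate plates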
Each line names hits and unclear results; the compound was inactive in the other large screens (follow-up assays come after a bar, where shown). Sampled rows, rich in hits. Any-hit rate of the full collection: about 3.1%.

CC1CCN(C(=O)COc2ccc3ccccc3c2Br)CC1	none
COc1cc(OCc2ccccc2)c(C(=O)/C=C/c2ccc3c(c2)OCO3)c(OC)c1OC	KCNK9 block -8.86 | KCNK9 inh conf inactive | Kir2-1 spec inactive | KCNK9 uninduced 35.0%
O=C(CN1CCN(c2ccccn2)CC1)N1c2ccccc2CCc2ccccc21	none
CN(C)C(=O)COC(=O)c1cccc(CN2C(=O)c3ccccc3C2=O)c1	none
COc1ccccc1CN1CCNC(=O)C1CC(=O)N(C)Cc1ccon1 (centres undefined)	none
Cc1nc2nc(-c3ccc(Cl)cc3)cn2nc1C	none
CCc1ccc(N=C2NC(=O)/C(=C/c3cc(OC)c(O)c(OC)c3)S2)cc1	KCNK9 block -8.8 | KCNK9 inh conf inactive | Kir2-1 spec inactive | KCNK9 uninduced 34%
COc1ccc(S(=O)(=O)CCc2nnc(NC(=O)c3ccc(F)cc3)s2)cc1	none
O=C1NN(c2ccccc2)C(=O)/C1=C/c1ccc(Sc2cccc3ccccc23)o1	none | KCNK9 inh conf inactive | Kir2-1 spec inactive | KCNK9 uninduced inactive
CCOC(=O)c1oc2ccccc2c1NC(=O)c1ccccc1OC	KCNK9 block -8.9 | KCNK9 inh conf 34% | Kir2-1 spec inactive | KCNK9 uninduced inactive
Cc1ccc(C)c(N2CCN(S(=O)(=O)c3c(C)noc3C)CC2)c1	none | KCNK9 inh conf inactive | Kir2-1 spec inactive | KCNK9 uninduced 28.0%
O=C(N/N=C/c1ccc[nH]1)c1ccc(O)cc1	none
COc1cccc(C(=O)NCCSCc2c(F)cccc2Cl)c1	none
Cc1ccc(C2(C)NC(=O)N(CC(=O)Nc3cc(S(=O)(=O)N4CCOCC4)ccc3OC(C)C)C2=O)cc1 (centres undefined)	none (no result: hERG rescue, KCNQ1 block, KCNQ1 pot, KCNK9 block)
CCOC(=O)Cn1nc(-c2ccccc2)c2ccccc2c1=O	none
CCOc1ccccc1NC(=O)C(OC(=O)c1ccccc1O)c1ccccc1 (centres undefined)	none
Cc1ccc(SCc2c(C#N)c3ccccc3n2C)cc1	KCNK9 block -12, KCNK3 block -9.9 | KCNK9 inh conf 57% | Kir2-1 spec inactive | KCNK9 uninduced 46%
O=C(C(=O)N1CCN(c2ccc(F)cc2)CC1)c1cn(CC(=O)N2CCOCC2)c2ccccc12	none
COc1ccc(C2/C(=C(/O)c3ccc4c(c3)CC(C)O4)C(=O)C(=O)N2CCCn2ccnc2)cc1OC (centres undefined)	none (no result: hERG rescue, KCNQ1 block, KCNQ1 pot, KCNK9 block)
O=C(Nc1cccc(-c2cn3ccsc3n2)c1)c1ccccc1	KCNK9 block -9.7 | KCNK9 inh conf 33% | Kir2-1 spec inactive | KCNK9 uninduced inactive
Cc1ccc(NC2CCCN(C(=O)C3CCCCC3)C2)cc1C (centres undefined)	none | KCNK9 inh conf inactive | Kir2-1 spec inactive | KCNK9 uninduced inactive
COC(=O)c1ccc(NC(=O)[C@H](C)NC(N)=O)cc1	none
Brc1cc(-c2ccccc2)nc(-c2ccccc2)n1	none
CCOC(=O)c1ccc(N/C(=N\S(=O)(=O)c2ccccc2C)c2ccccc2)cc1	KCNK9 block -8.4 | KCNK9 inh conf 39% | Kir2-1 spec inactive | KCNK9 uninduced 28%
Cc1ccc(C)c(S(=O)(=O)N2CCN(C(=O)c3cncc(Br)c3)CC2)c1	none
COc1ccc(S(=O)(=O)Nc2ccc(C)c(S(=O)(=O)N3CCOCC3)c2)cc1[N+](=O)[O-]	none (no result: hERG rescue, KCNQ1 block, KCNQ1 pot, KCNK9 block)
COc1ccc(COC(=O)c2ccc(Br)c(S(=O)(=O)N3CCOCC3)c2)cc1F	none
Cc1ccc(C(=O)NCc2ccccn2)cc1S(=O)(=O)N1CCCCC1	none
CCN(C(=O)c1ccco1)c1nc(-c2ccc(OC)cc2)cs1	none
CC(C)[C@H](NC(=O)c1ccco1)C(=O)OCC(=O)Nc1ccccc1OC(F)F	none
Clc1ccc(-c2nnc(-c3ccccc3)o2)cn1	none
Cc1c(C(=O)C(=O)N2CCN(Cc3ccc4c(c3)OCO4)CC2)c2ccccc2n1C	none
COc1ccccc1C(=O)NCCC(=O)N(Cc1ccco1)Cc1cccs1	none
CC[C@]12c3[nH]c4cc(-c5ccco5)ccc4c3CCN1C(=O)[C@@H](CC(=O)NCc1cccc(C(F)(F)F)c1)C[C@@H]2C(=O)N1CCN(C(=O)c2ccco2)CC1	none (no result: hERG rescue, KCNQ1 block, KCNQ1 pot, KCNK9 block)
Brc1ccc(N=Nc2ccc3ccccc3n2)cc1	KCNK9 block -10.5 | KCNK9 inh conf 42.0% | Kir2-1 spec inactive | KCNK9 uninduced 82.0%
CC(O)CSc1nc2c(c(=O)[nH]c(=O)n2C)n1Cc1ccccc1Cl (centres undefined)	none
CCOC(=O)c1sc(NC(=S)NC(=O)c2ccccc2Cl)c(C(=O)OCC)c1C	KCNK9 block -9.1 | KCNK9 inh conf inactive | Kir2-1 spec inactive | KCNK9 uninduced inactive
COc1ccc(S(=O)(=O)N2CCOCC2)cc1NC(=O)CSc1cccc[n+]1[O-]	none
COC(=O)CSc1nc(-c2ccccc2)cc(-c2ccco2)c1C#N	KCNK9 block -8.94 | KCNK9 inh conf 31.0% | Kir2-1 spec inactive | KCNK9 uninduced 27.5%
Cc1cc(C(=O)CN2C(=O)NC3(CCCCC3C)C2=O)c(C)n1Cc1cccs1 (centres undefined)	none
CCOP(=O)(OCC)c1nc(-c2ccccc2)oc1NCc1ccccc1	none
Cc1ccn(CCC(=O)N2CCc3ccccc32)n1	none
O=[N+]([O-])c1ccccc1CN1CCN(S(=O)(=O)Cc2ccccc2)CC1	none
COc1ccccc1NC(=S)NC(=O)C(C)(C)C	none | KCNK9 inh conf inactive | Kir2-1 spec inactive | KCNK9 uninduced inactive
Cc1ccc(C(=O)Nc2cccc(C(F)(F)F)c2)cc1NC(=O)c1csc(-c2ccncc2)n1	none
Cc1ccc(/C=N/NC(=O)CSc2nc3ccccc3n2Cc2ccc(Cl)cc2)o1	KCNK9 block -21 | KCNK9 inh conf 62% | Kir2-1 spec inactive | KCNK9 uninduced 50%
O=C(O)CCCCCNC(=O)c1ccc(Br)cc1	none
c1csc(-c2nc(NCC3CCCO3)c3ccccc3n2)c1 (centres undefined)	none
